≈ marks a conversion by molar mass, not a printed value.
Assays:
[1] = Area under plasma concentration vs time curve observed in Rhesus monkeys after, iv administration of single 30 mg/kg dose; type: ADME, organism-based, Macaca mulatta; set-up: dose 30 mg/kg, route intravenous; settings: rhesus monkey
Method in brief: (§1)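 Rhesus monkeys, adult males, six animals per compound, each given drug orally and iv; fasted overnight. Single 30 mg/kg solution doses, by nasogastric tube (in water) or saphenous vein (in isotonic lactated Ringer). Plasma sampled at intervals, frozen at -70 °C, antibacterial activity by microbiological assay. AUC in μg min/mL; oral bioavailability from oral vs iv AUC.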

[2] = Area under plasma concentration vs time curve observed in Rhesus monkeys after oral administration of single 30 mg/kg dose; type: ADME, organism-based, Macaca mulatta; set-up: dose 30 mg/kg, route oral; settings: rhesus monkey; method in brief: as §1
[3] = test system: Canis familiaris; test: Area under plasma concentration vs time curve observed in female mongrel dogs after, iv administration of single 15 mg/kg dose; type: ADME, organism-based, Canis lupus familiaris; set-up: dose 15 mg/kg, route intravenous; settings: dog, in vivo
Method in brief: (§2)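 Six female mongrel dogs (14-23 kg) fasted overnight, bladder catheterized; single 15 mg/kg solution doses by stomach tube (in water, total 500 mL) or cephalic vein (saline or pH 6.0 NaCl/phosphate/acetate buffer). Plasma sampled at intervals; activity by disk-plate agar diffusion against E. coli MB 3804, standards in dog serum or buffer. AUC μg min/mL, mean ± SEM; BA from iv vs po AUC and urinary recovery.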

[4] = test system: Canis familiaris; test: Area under plasma concentration vs time curve observed in female mongrel dogs after, oral administration of single 15 mg/kg dose; type: ADME, organism-based, Canis lupus familiaris; set-up: dose 15 mg/kg, route oral; settings: dog, in vivo; method in brief: as §2
[5] = Oral bioavailability in mouse; type: ADME, organism-based; settings: in vivo
Method in brief: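 Male Cox mice given water and liquid diet overnight; 20 mg/kg in saline (2 mg/mL) sc or orally; urine from collection cages plus bladder contents over 2 h; activity by agar well assay with Bacillus subtilis ATCC 6633. Bioavailability from percent dose excreted in urine after oral vs parenteral dosing.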

[6] = Oral bioavailability in Rhesus monkey; type: ADME, organism-based, Macaca mulatta; settings: in vivo; method in brief: as §1
[7] = Oral bioavailability in dog (female mongrel); type: ADME, organism-based, Canis lupus familiaris; settings: in vivo; method in brief: as §2
[8] = dose in urine (24-h urine excretion) in female mongrel dogs after, oral administration of single 15 mg/kg dose; type: ADME, organism-based, Canis lupus familiaris; set-up: dose 15 mg/kg, route oral; settings: dog
Method in brief: (§3)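 Female mongrel dogs (n=6), bladder catheter; urine collected at intervals after single 15 mg/kg iv or oral solution dose, frozen; antibiotic activity by disk-plate agar diffusion against E. coli MB 3804 with standards in pH 6.0 buffer; percent of dose recovered in urine.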

[9] = dose in urine (24-h urine excretion) in female mongrel dogs after, iv administration of single 15 mg/kg dose; type: ADME, organism-based, Canis lupus familiaris; set-up: dose 15 mg/kg, route intravenous; settings: dog; method in brief: as §3
[10] = test system: Escherichia coli; test: Minimum inhibitory concentration against EC14 strain Escherichia coli; type: functional
[11] = test system: Klebsiella aerogenes; test: Minimum inhibitory concentration against EB17 strain of Enterobacter aerogenes; type: functional
[12] = test system: Klebsiella pneumoniae; test: Minimum inhibitory concentration against X68 strain of Klebsiella pneumoniae; type: functional
[13] = test system: Mus musculus; test: Efficacy against mouse infected ip with C203 strain of Streptococcus pyogenes, administered po to 19-21-g random sex ICR mice at 1 hr and 5 hr; type: functional
Method in brief: (§4)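 ICR mice, random sex, 19-21 g, challenged ip with 50-500 LC50 from a frozen organism pool; compound given sc or po at 1 and 5 h after challenge, five 2-fold dose levels, eight mice per level; ED50 derived.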

[14] = test system: Mus musculus; test: Efficacy against mouse infected ip with C203 strain of Streptococcus pyogenes, administered sc to 19-21-g random sex ICR mice at 1 hr and 5 hr; type: functional; method in brief: as §4
[15] = test system: Mus musculus; test: Efficacy against mouse infected ip with park strain of Streptococcus pneumoniae administered po to 19-21-g random sex ICR mice at 1 hr and 5 hr; type: functional; method in brief: as §4
[16] = test system: Mus musculus; test: Efficacy against mouse infected ip with park strain of Streptococcus pneumoniae administered sc to 19-21-g random sex ICR mice at 1 hr and 5 hr; type: functional; method in brief: as §4
[17] = test system: Mus musculus; test: Efficacy against mouse infected ip with 3055 strain of Staphylococcus aureus, administered po to 19-21-g random sex ICR mice at 1 hr and 5 hr; type: functional; method in brief: as §4
[18] = test system: Mus musculus; test: Efficacy against mouse infected ip with 3055 strain of Staphylococcus aureus, administered sc to 19-21-g random sex ICR mice at 1 hr and 5 hr; type: functional; method in brief: as §4
[19] = test system: Salmonella; test: Minimum inhibitory concentration against X514 strain of Salmonella; type: functional
[20] = Minimum inhibitory concentration against N9 strain of Shigella sonnei; type: functional
[21] = test system: Staphylococcus epidermidis; test: Minimum inhibitory concentration against 222 strain of Staphylococcus epidermidis; type: functional
[22] = test system: Staphylococcus epidermidis; test: Minimum inhibitory concentration against Epil strain of Staphylococcus epidermidis; type: functional
[23] = test system: Staphylococcus aureus; test: Minimum inhibitory concentration against S13E strain of Staphylococcus aureus; type: functional
[24] = test system: Staphylococcus aureus; test: Minimum inhibitory concentration against V41 strain of Staphylococcus aureus; type: functional
[25] = test system: Staphylococcus aureus; test: Minimum inhibitory concentration against X1.1 strain of Staphylococcus aureus; type: functional
[26] = test system: Streptococcus pyogenes; test: Minimum inhibitory concentration against Streptococcus pyogenes C203; type: functional
[27] = test system: Haemophilus influenzae; test: Minimum inhibitory concentration against sens CL strain of Haemophilus influenzae; type: functional
[28] = test system: Haemophilus influenzae; test: Minimum inhibitory concentration against res 76 strain of Haemophilus influenzae; type: functional
[29] = test system: Streptococcus pneumoniae; test: Minimum inhibitory concentration against Park strain of Streptococcus pneumoniae; type: functional
[30] = test system: Staphylococcus aureus; test: Minimum inhibitory concentration against 3055 strain of Staphylococcus aureus
[31] = test system: Streptococcus pyogenes; test: Minimum inhibitory concentration against C203 strain of Streptococcus pyogenes
[32] = test system: Streptococcus pneumoniae; test: Minimum inhibitory concentration against park strain of Streptococcus pneumoniae

## O=C(Cc1csc2ccccc12)N[C@@H]1C(=O)N2C(C(=O)O)=C(Cl)CS[C@H]12
[1]
  AUC: 86800 ng·h/mL
[2]
  AUC: 1170 ng·h/mL
[3]
  AUC: 29300 ng·h/mL
[4]
  AUC: < 800 ng·h/mL
[5]
  bioavailability: 47%
[6]
  bioavailability: 1.3%
[7]
  bioavailability: < 3%
[8]
  dose excreted: 1.5%
[9]
  dose excreted: 20%
[10]
  MIC: 64 µg/mL (≈ 157 µM)
[11]
  MIC: > 128 µg/mL
[12]
  MIC: 128 µg/mL (≈ 313 µM)
[13]
  ED50: 5.5 mg/kg
[14]
  ED50: 3.8 mg/kg
[15]
  ED50: 36.2 mg/kg
[16]
  ED50: 14.8 mg/kg
[17]
  ED50: 1.51 mg/kg
[18]
  ED50: 0.62 mg/kg
[19]
  MIC: 128 µg/mL (≈ 313 µM)
[20]
  MIC: 128 µg/mL (≈ 313 µM)
[21]
  MIC: 0.25 µg/mL (≈ 0.611 µM)
[22]
  MIC: 1 µg/mL (≈ 2.45 µM)
[23]
  MIC: 8 µg/mL (≈ 19.6 µM)
[24]
  MIC: 8 µg/mL (≈ 19.6 µM)
[25]
  MIC: 0.125 µg/mL (≈ 0.306 µM)
[26]
  MIC: 0.06 µg/mL (≈ 0.147 µM)
[27]
  MIC: 1 µg/mL (≈ 2.45 µM)
[28]
  MIC: 0.25 µg/mL (≈ 0.611 µM)
[29]
  MIC: 0.125 µg/mL (≈ 0.306 µM)
[30]
  MIC: 0.25 µg/mL (≈ 0.611 µM)
[31]
  MIC: 0.06 µg/mL (≈ 0.147 µM)
[32]
  MIC: 0.06 µg/mL (≈ 0.147 µM)

Reference: ChEMBL document CHEMBL1123985, “Oral absorption of cephalosporin antibiotics. 1. Synthesis, biological properties, and oral bioavailability of 7-(arylacetamido)-3-chloro cephalosporins in animals” (J Med Chem, 1988)
